From ChEMBL document CHEMBL1142666, “Novel [2',5'-bis-O-(tert-butyldimethylsilyl)-beta-D-ribofuranosyl]- 3'-spiro-5''-(4''-amino-1'',2''-oxathiole-2'',2" -dioxide) derivatives with anti-HIV-1 and anti-human-cytomegalovirus activity” (J Med Chem, 2005)

What was measured:
Details in all cases: Homo sapiens
[1] = tested on: MT4; experiment: Cytostatic concentration required to inhibit MT-4 cell proliferation; assay type: functional
Summary of the method: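 Mock-infected MT-4 cells (3 × 10^5/mL) incubated with compound dilutions for 5 days. Viable cells counted by trypan blue exclusion. CC50 = concentration reducing viable MT-4 cell number by 50%.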

[2] = tested on: CCRF-CEM; experiment: Effective concentration required to inhibit HIV-2 ROD in CEM cell culture; assay type: functional, cell-based
Summary of the method: (§1)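 CEM cells (4 × 10^5/mL) infected at ~100 CCID50/mL and mixed with compound dilutions. Giant cell formation scored microscopically at day 4. EC50 = concentration inhibiting virus-induced cytopathicity by 50%.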

[3] = tested on: MT4; experiment: Effective concentration required to inhibit HIV-2 ROD in MT-4 cell culture; assay type: functional, cell-based
Summary of the method: (§2)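 MT-4 cells (3 × 10^5/mL) infected at ~100 CCID50/mL and mixed with compound dilutions. Cytopathicity read by trypan blue exclusion at day 5. EC50 = concentration giving 50% protection against virus-induced loss of viability.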

[4] = tested on: CCRF-CEM; experiment: Effective concentration required to inhibit HIV-1 IIIB in CEM cell culture; assay type: functional, cell-based; summary of the method: as §1
[5] = tested on: MT4; experiment: Effective concentration required to inhibit HIV-1 IIIB in MT-4 cell culture; assay type: functional, cell-based; summary of the method: as §2
[6] = tested on: CCRF-CEM; experiment: Cytostatic concentration required to inhibit CEM cell proliferation; assay type: functional
Summary of the method: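 CEM cells, mock-infected, grown with serial compound dilutions for 4 days. CC50 taken as the concentration that inhibits CEM cell proliferation by 50%.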

[7] = tested on: HEL; experiment: Effective concentration required to inhibit HCMV AD-169 in HEL Cells; assay type: functional, cell-based
Summary of the method: (§3)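 Confluent HEL cells infected with HCMV at 100 PFU/well. After 1-2 h, residual virus removed and MEM with 2% inactivated FCS added, with compound in duplicate at 5-fold dilution steps. After 7 days at 37 °C in 5% CO2, cells fixed with ethanol and Giemsa-stained; plaques or CPE scored microscopically. IC50 interpolated graphically; mean of two independent experiments.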

[8] = tested on: HEL; experiment: Minimal cytotoxic concentration required to cause microscopically visible alteration of cell morphology in HEL Cells; assay type: functional
Summary of the method: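 Uninfected HEL cells exposed to compound. Minimum cytotoxic concentration is the lowest level giving a microscopically detectable change in cell morphology.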

[9] = tested on: HEL; experiment: Effective concentration required to inhibit HCMV Davis in HEL Cells; assay type: functional, cell-based; summary of the method: as §3
[10] = tested on: HEL; experiment: Cytostatic concentration required to inhibit HEL cell proliferation; assay type: functional
Summary of the method: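 HEL fibroblasts seeded at 5 × 10^3 cells/well and grown 24 h, then given compound in duplicate. After 3 days at 37 °C in 5% CO2, cell number read on a Coulter counter. CC50 = concentration reducing cell growth by 50%.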

| Compound | CC50 [1] [µM] | EC50 [2] [µM] | EC50 [3] [µM] | EC50 [4] [µM] | EC50 [5] [µM] | CC50 [6] [µM] | EC50 [7] [µM] | MCC [8] [µM] | EC50 [9] [µM] | CC50 [10] [µM] |
| --- | --- | --- | --- | --- | --- | --- | --- | --- | --- | --- |
| Cc1cn([C@@H]2O[C@H](CO[Si](C)(C)C(C)(C)C)C3(OS(=O)(=O)C=C3N)[C@H]2O[Si](C)(C)C(C)(C)C)c(=O)[nH]c1=O (some centres not stated) | 12 | > 10 | > 10 |  |  |  |  |  |  |  |
| Cc1cn([C@@H]2O[C@H](CO[Si](C)(C)C(C)(C)C)[C@@]3(OS(=O)(=O)C=C3N)[C@H]2O[Si](C)(C)C(C)(C)C)c(=O)n(C)c1=O | 230 | > 250 | > 250 | 0.04 | 0.06 |  |  |  |  |  |
| Cc1cn([C@@H]2O[C@@H]3COC(=O)[C@]3(OS(C)(=O)=O)[C@H]2O)c(=O)[nH]c1=O | ≥ 250 | > 50 | > 250 | > 50 | > 50 | 160 | 179 | ≥ 400 | 164 | 36 |
| COC(=O)C(=O)NC1=CS(=O)(=O)O[C@@]12[C@@H](CO[Si](C)(C)C(C)(C)C)O[C@@H](n1cc(C)c(=O)n(C)c1=O)[C@@H]2O[Si](C)(C)C(C)(C)C | 10.3 | > 4 | > 4 | 0.06 | 0.08 | 5.57 | 253 | > 400 | 179 | > 200 |
| Cc1cn([C@@H]2O[C@H](CO[Si](C)(C)C(C)(C)C)[C@@]3(OS(=O)(=O)C=C3NC(=O)C(=O)O)[C@H]2O[Si](C)(C)C(C)(C)C)c(=O)n(C)c1=O | 31.1 | > 50 | > 10 | 0.23 | 1.3 | 72.6 | > 80 | 400 | 36 | 146 |
| Cc1cn([C@@H]2O[C@H](CO[Si](C)(C)C(C)(C)C)[C@@]3(OS(=O)(=O)C=C3NC(=O)C(N)=O)[C@H]2O[Si](C)(C)C(C)(C)C)c(=O)n(C)c1=O | 9.59 | > 10 | > 2 | 0.028 | 0.057 | 9.96 | 6.5 | ≥ 16 | 6.5 | 14.5 |
| Cc1cn([C@@H]2O[C@H](CO[Si](C)(C)C(C)(C)C)[C@@]3(OS(=O)(=O)C=C3NC(=O)C(=O)N3CCC3)[C@H]2O[Si](C)(C)C(C)(C)C)c(=O)n(C)c1=O | 17.4 | > 10 | > 50 | 0.7 | 0.8 | 21.6 | 10 | 65 | 10 | 84.4 |
| CC(=O)NC1=CS(=O)(=O)O[C@@]12[C@@H](CO[Si](C)(C)C(C)(C)C)O[C@@H](n1cc(C)c(=O)n(C)c1=O)[C@@H]2O[Si](C)(C)C(C)(C)C | 10.7 | > 25 | > 5 | > 25 | > 5 | 25.7 | 40 | ≥ 80 | > 16 | > 200 |
| Cc1cn([C@@H]2O[C@H](CO[Si](C)(C)C(C)(C)C)[C@@]3(OS(=O)(=O)C=C3NC(=O)c3ccccc3)[C@H]2O[Si](C)(C)C(C)(C)C)c(=O)n(C)c1=O | 4.9 | > 5 | > 5 | > 5 | > 5 | 4.91 | 1.3 | ≥ 3.2 | 1.2 | 9.7 |
| COC(=O)NC1=CS(=O)(=O)O[C@@]12[C@@H](CO[Si](C)(C)C(C)(C)C)O[C@@H](n1cc(C)c(=O)n(C)c1=O)[C@@H]2O[Si](C)(C)C(C)(C)C | 29.9 | > 20 | > 20 | > 20 | > 20 | 30.7 | ≥ 20 | ≥ 50 | 25 | > 200 |
| COC(=O)CC(=O)NC1=CS(=O)(=O)O[C@@]12[C@@H](CO[Si](C)(C)C(C)(C)C)O[C@@H](n1cc(C)c(=O)n(C)c1=O)[C@@H]2O[Si](C)(C)C(C)(C)C | 11.9 | > 25 | > 5 | ≥ 5 | 19.5 | 29.7 | 9 | 400 | 10 | 29 |
| Cc1cn([C@@H]2O[C@H](CO[Si](C)(C)C(C)(C)C)[C@@]3(OS(=O)(=O)C=C3NCC(=O)OCc3ccccc3)[C@H]2O[Si](C)(C)C(C)(C)C)c(=O)n(C)c1=O | > 250 | > 250 | > 250 | 6.7 |  | > 250 | > 400 | ≥ 400 | > 400 | > 200 |
| Cc1cn([C@@H]2O[C@@H]3COC4(O)CS(=O)(=O)O[C@@]34[C@H]2O)c(=O)[nH]c1=O (some centres not stated) | > 100 | > 100 | > 100 | > 100 | > 100 | > 100 |  |  |  |  |
| Cc1cn([C@@H]2O[C@@H]3COC4(O)CS(=O)(=O)O[C@@]34[C@H]2O[Si](C)(C)C(C)(C)C)c(=O)[nH]c1=O (some centres not stated) | > 100 | > 100 | > 100 | > 100 | > 100 | > 100 |  |  |  |  |
| CCOC(=O)NC(=O)NC1=CS(=O)(=O)O[C@@]12[C@@H](CO[Si](C)(C)C(C)(C)C)O[C@@H](n1cc(C)c(=O)n(C)c1=O)[C@@H]2O[Si](C)(C)C(C)(C)C |  | > 2 | > 2 | > 2 | > 2 | 3 | 2.3 | 16 | 1.8 | 14 |
| Cc1cn([C@@H]2O[C@H](CO[Si](C)(C)C(C)(C)C)[C@@]3(OS(=O)(=O)C=C3NC(N)=O)[C@H]2O[Si](C)(C)C(C)(C)C)c(=O)n(C)c1=O | 3.7 | > 2 | > 2 | > 2 | > 2 | 4.36 | > 3.2 | 16 | 2 | 11 |
| Cc1cn([C@@H]2O[C@H](CO[Si](C)(C)C(C)(C)C)[C@@]3(OS(=O)(=O)C=C3NC(=O)NC(=O)c3ccccc3)[C@H]2O[Si](C)(C)C(C)(C)C)c(=O)n(C)c1=O | 3.33 | > 2 | > 10 | > 2 | > 2 | 2.29 | 1.2 | ≥ 80 | 0.8 | ≥ 200 |
| CCNC(=O)NC1=CS(=O)(=O)O[C@@]12[C@@H](CO[Si](C)(C)C(C)(C)C)O[C@@H](n1cc(C)c(=O)n(C)c1=O)[C@@H]2O[Si](C)(C)C(C)(C)C |  | > 2 | > 2 | > 2 | > 2 | 4.26 | 1.8 | ≥ 3.2 | 2 | 10 |
